Experimental data: article PMC6675461 (Bioorganic & medicinal chemistry, 2009)
Read-outs that look alike come from different tables or passages of the source.

How the values were obtained:
[1] = tested on: PPC-1 cells; experiment: SRB antiproliferative assay, PPC-1 prostate cancer cells; assay type: cell-based, human; conditions: Homo sapiens, PPC-1, 96 h, read-out: IC50 ± SEM PPC-1
Summary of the method: (§1)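 Prostate cancer cells were grown in RPMI1640 with 10% FBS at 37 °C, 5% CO2. Cells were fixed with 10% TCA and stained with 0.4% SRB, and absorbance was read at 540 nm. IC50 came from nonlinear regression of % survival versus concentration.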

[2] = tested on: A375 cells; experiment: Melanoma colony-formation assay; assay type: cell-based, human; conditions: 14 days
Summary of the method: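 A375 cells were plated at colony-forming density (2000 per well) in DMEM with FBS and antibiotic-antimycotic at 37 °C, 5% CO2. Test compound was added at 2, […], with matching DMSO dilution as vehicle control. After 14 days' growth, colonies were stained with 0.1% […] for 30 min, rinsed and counted with an automated colony counter.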

[3] = tested on: A375 melanoma tumors; experiment: A375 melanoma xenograft in athymic nude mice; assay type: in vivo; conditions: nude mice, treatment groups
[4] = tested on: A375 cells; experiment: Flow cytometric cell cycle analysis, A375; assay type: cell-based, human; conditions: A375, tested 1, 5, 10, 20 μM, 48 h
[5] = tested on: DU 145 cells; experiment: SRB antiproliferative assay, DU 145 prostate cancer cells; assay type: cell-based, human; conditions: Homo sapiens, DU-145, 96 h, read-out: IC50 ± SEM DU 145
Summary of the method: as §1

[6] = tested on: LNCaP cells; experiment: SRB antiproliferative assay, LNCaP prostate cancer cells; assay type: cell-based, human; conditions: Homo sapiens, LNCaP, 96 h, read-out: IC50 ± SEM LNCaP
Summary of the method: as §1

[7] = tested on: NCI-60 human tumor cell lines; experiment: NCI-60 human tumor cell line anticancer drug screen; assay type: cell-based
[8] = tested on: three melanoma cell lines (B16-F1, A375, WM-164); experiment: SRB assay, average over melanoma cell lines and selectivity vs fibroblast; assay type: cell-based, human, mouse; conditions: Fibroblast
[9] = tested on: LNCaP cells; experiment: Flow cytometric cell cycle analysis, LNCaP; assay type: cell-based, human; conditions: tested 1, 5, 10, 20 μM, 48 h
[10] = target: T1, LPA3 (Homo sapiens, UniProt Q9UBY5); experiment: FLIPR intracellular calcium mobilization assay, LPA3-transfected Chem-1 cells; assay type: cell-based
T1 sequence (Q9UBY5 1-353): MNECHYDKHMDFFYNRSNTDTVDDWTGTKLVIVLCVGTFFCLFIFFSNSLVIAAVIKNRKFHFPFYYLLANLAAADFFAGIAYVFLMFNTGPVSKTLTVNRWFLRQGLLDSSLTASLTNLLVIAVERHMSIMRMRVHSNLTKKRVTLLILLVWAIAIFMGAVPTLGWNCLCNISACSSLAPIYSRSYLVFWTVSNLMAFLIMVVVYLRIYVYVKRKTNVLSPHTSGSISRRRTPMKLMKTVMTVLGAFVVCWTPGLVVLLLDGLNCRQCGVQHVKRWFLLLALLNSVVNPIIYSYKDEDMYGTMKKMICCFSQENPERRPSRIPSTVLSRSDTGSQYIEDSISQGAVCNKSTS

[11] = target: LPA5 (Homo sapiens, UniProt Q9H1C0); experiment: FLIPR intracellular calcium mobilization assay, LPA5-transfected Chem-1 cells; assay type: cell-based
[12] = tested on: PC-3 cells; experiment: SRB antiproliferative assay, PC-3 prostate cancer cells; assay type: cell-based, human; conditions: Homo sapiens, PC-3, 96 h, read-out: IC50 ± SEM PC-3
[13] = tested on: RH7777 cells; experiment: SRB assay, RH7777 control cells; assay type: cell-based; conditions: Homo sapiens, RH7777, 96 h, read-out: IC50 ± SEM RH7777
Summary of the method: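 PC-3 cells were grown in RPMI1640 with 10% FBS, and RH7777 cells in DMEM with 10% FBS, both at 37 °C, 5% CO2. Cells were fixed with 10% TCA, stained with 0.4% SRB and read at 540 nm. IC50 came from nonlinear regression of % survival versus concentration.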

[14] = target: LPA1 (Homo sapiens, UniProt Q92633); experiment: FLIPR intracellular calcium mobilization assay, LPA1-transfected Chem-1 cells; assay type: cell-based
[15] = read-out: Aver. (average IC50 of three melanoma cells IC50s)
[16] = against oleoyl-LPA at EC80, top concentration 10 μM
[17] = top concentration 10 μM, 15% activation of oleoyl-LPA Emax = agonist

Sequence of LPA5 (Q9H1C0 whole entry, species assumed): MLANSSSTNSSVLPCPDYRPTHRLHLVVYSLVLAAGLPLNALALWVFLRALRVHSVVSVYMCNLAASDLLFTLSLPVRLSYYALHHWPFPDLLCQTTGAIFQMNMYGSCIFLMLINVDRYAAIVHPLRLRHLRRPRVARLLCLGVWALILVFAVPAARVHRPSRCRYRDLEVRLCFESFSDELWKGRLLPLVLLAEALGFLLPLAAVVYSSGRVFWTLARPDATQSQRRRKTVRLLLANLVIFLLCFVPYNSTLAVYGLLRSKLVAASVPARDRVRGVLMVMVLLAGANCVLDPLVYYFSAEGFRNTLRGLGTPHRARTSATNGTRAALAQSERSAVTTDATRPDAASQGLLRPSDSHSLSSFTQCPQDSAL
Sequence of LPA1 (Q92633 whole entry, species assumed): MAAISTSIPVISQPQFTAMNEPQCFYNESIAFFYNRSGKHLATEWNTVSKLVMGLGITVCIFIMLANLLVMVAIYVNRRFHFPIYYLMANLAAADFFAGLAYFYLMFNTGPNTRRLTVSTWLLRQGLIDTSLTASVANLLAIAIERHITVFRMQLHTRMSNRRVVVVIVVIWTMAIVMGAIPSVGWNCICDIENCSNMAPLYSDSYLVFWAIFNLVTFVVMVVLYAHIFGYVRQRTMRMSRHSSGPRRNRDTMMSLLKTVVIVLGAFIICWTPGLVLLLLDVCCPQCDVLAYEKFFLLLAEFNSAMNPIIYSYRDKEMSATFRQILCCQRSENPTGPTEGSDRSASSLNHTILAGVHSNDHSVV

**Q.** Which IC50 [1] does the source give for `CCCCCCCCCCCCCCCCNC(=O)[C@@H]1CSC(c2ccc(NC(C)=O)cc2)N1` (mixture of isomers) [Compound 1b, (2RS,4R)-2-(4-Acetylamino-phenyl)-thiazolidine-4-carboxylic acid hexadecylamide] here?
**A.** Its IC50 is 400 ± 100 nM.

**Q.** What about the “inhibition of A375 colony formation” value ([2]; 2 μM) of the same compound?
**A.** Its value is “effectively inhibit”.

**Q.** What about the “inhibition of A375 colony formation” value ([2]; 100 μM) of the same compound?
**A.** The value was “completely inhibited”.

**Q.** What about the “body weight change during the experiment” value [3] of the same compound?
**A.** The value was “no significant body weight loss”.

**Q.** And the “concentration at which accumulation of cells in sub-G1 phase became apparent” value [4]?
**A.** Its value is 5 µM.

**Q.** And the IC50 [5]?
**A.** The IC50 was 1700 ± 100 nM.

**Q.** What about the IC50 [6] of the same compound?
**A.** Its IC50 is 1000 ± 100 nM.

**Q.** What about the GI50 ([7]; read-out: GI50 melanoma) of the same compound?
**A.** The GI50 was 130 to 1480 nM.

**Q.** What about the GI50 ([7]; read-out: GI50 prostate cancer) of the same compound?
**A.** The GI50 was 170 to 270 nM.

**Q.** And the GI50 ([7]; read-out: GI50 range, all nine types of cancer cells)?
**A.** The GI50 was 120 to 10900 nM.

**Q.** And the IC50 [8, 15]?
**A.** The IC50 was 1800 nM.

**Q.** What about the IC50 ([8]; read-out: IC50 range over melanoma cell lines) of the same compound?
**A.** The IC50 was 700 to 2100 nM.

**Q.** What about the “concentration at which accumulation of cells in sub-G1 phase became apparent” value [9] of the same compound?
**A.** The value was 5 µM.

**Q.** What does the source list for `CCCCCCCCCCCCCCCCNC(=O)[C@@H]1CSC(c2cc(OC)c(OC)c(OC)c2)N1` (mixture of isomers) [Compound 3ad, (2RS,4R)-2-(3,4,5-Trimethoxy-phenyl)-thiazolidine-4-carboxylic acid hexadecylamide]?
**A.** antagonist activity on LPA3, in words [10, 16]: did not exhibit any dose-dependent antagonist activity; agonist activity on LPA3, in words [10, 17]: did not exhibit any dose-dependent agonist activity; IC50 [1]: 400 ± 100 nM; inhibition of A375 colony formation ([2]; 2 μM): effectively inhibit; inhibition of A375 colony formation ([2]; 20 μM): almost completely inhibited; inhibition of A375 colony formation ([2]; 100 μM): completely inhibited; antagonist activity on LPA5, in words [11, 16]: did not exhibit any dose-dependent antagonist activity; agonist activity on LPA5, in words [11, 17]: did not exhibit any dose-dependent agonist activity; concentration at which accumulation of cells in sub-G1 phase became apparent [4]: 5 µM; IC50 [5]: 1700 ± 100 nM; IC50 [12]: 1800 ± 100 nM; IC50 [6]: 800 ± 100 nM; IC50 [8, 15]: 1200 nM; IC50 [13]: 7200 ± 100 nM; concentration at which accumulation of cells in sub-G1 phase became apparent [9]: 5 µM; antagonist activity on LPA1, in words [14, 16]: did not exhibit any dose-dependent antagonist activity; agonist activity on LPA1, in words [14, 17]: did not exhibit any dose-dependent agonist activity
